ChEMBL document CHEMBL4017487, “Design and Synthesis of γ- and δ-Lactam M1 Positive Allosteric Modulators (PAMs): Convulsion and Cholinergic Toxicity of an M1-Selective PAM with Weak Agonist Activity” (J Med Chem, 2017)

Tests used:
Plasma = test: Unbound plasma concentration in scopolamine-induced memory impairment Wistar rat model at 1 mg/kg, sc measured after 1.25 hrs by LC-MS/MS analysis; assay type: ADME, organism-based; details: in vivo
Summary of the method: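 Rats from a satellite group of the scopolamine (0.32 mg/kg) Morris water maze study, N = 2/dose. Dosed sc as a solution in 20% hydroxypropyl β-cyclodextrin. Compound concentrations measured in plasma only at T = 1.25 h.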

Cavia porcellus = species: Cavia porcellus; test: (§1) Agonist activity at muscarinic acetylcholine receptor M1 in Hartley guinea pig ileum longitudinal muscle myenteric plexus assessed as tissue contraction after 10 mins
[1] = as §1; details: Cavia porcellus
Canis familiaris [2] = test: Toxicity in dog assessed as vocalization at 15 mg/kg, po administered as single dose using spray dried dispersion formulation after 1 hr; assay type: organism-based, Canis lupus familiaris; details: in vivo
Canis familiaris [3] = test: Cholinergic toxicity in dog assessed as increased activity at 15 mg/kg, po administered as single dose using spray dried dispersion formulation after 1 hr; assay type: organism-based, Canis lupus familiaris; details: in vivo
Summary of the method: (§2)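 Dog single oral dose escalation: 1/sex at 5 mg/kg for each formulation; 1 female at 15 mg/kg. Spray-dried dispersion: 23% drug loading with 0.5% methylcellulose and 100 mM citrate buffer. Clinical signs timed in approximate hours postdose; unbound plasma Cmax.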

MDR1 = test: Efflux ratio of permeability from basolateral to apical side over apical to basolateral side in MDCK1 cells expressing MDR1; assay type: ADME, cell-based, Canis lupus familiaris; details: dog, MDCK-MDR1
Summary of the method: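 MDCKI-MDR1 cells (MDCK epithelial line transfected with MDR1/P-gp; from the NIH). Permeability measured as a rate in 10−6 cm/s in both directions; value is the BA/AB ratio.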

[4] = target: T1, Muscarinic acetylcholine receptor M5 (Homo sapiens, UniProt P08912); test: Positive allosteric modulation of human muscarinic acetylcholine receptor M5 expressed in CHO cells assessed as increase in acetylcholine-induced calcium mobilization up to 10 uM preincubated for 10 mins followed by acetylcholine addition by Fluo-8-AM dye based FLIPR assay; assay type: cell-based
T1 sequence (P08912 whole entry): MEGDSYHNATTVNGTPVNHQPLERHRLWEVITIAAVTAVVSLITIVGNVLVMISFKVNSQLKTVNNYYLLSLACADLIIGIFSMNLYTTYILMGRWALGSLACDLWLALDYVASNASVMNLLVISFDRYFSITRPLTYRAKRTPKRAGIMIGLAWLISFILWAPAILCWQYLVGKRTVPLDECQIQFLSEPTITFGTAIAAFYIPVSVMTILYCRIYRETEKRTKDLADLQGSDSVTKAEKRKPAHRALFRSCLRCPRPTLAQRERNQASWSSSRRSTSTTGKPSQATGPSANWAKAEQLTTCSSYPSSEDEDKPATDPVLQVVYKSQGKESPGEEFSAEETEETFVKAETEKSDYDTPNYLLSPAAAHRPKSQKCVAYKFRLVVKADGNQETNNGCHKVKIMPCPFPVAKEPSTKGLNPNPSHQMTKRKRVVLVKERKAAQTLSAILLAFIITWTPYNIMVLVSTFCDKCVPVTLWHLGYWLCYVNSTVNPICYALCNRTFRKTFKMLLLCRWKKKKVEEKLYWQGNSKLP
Summary of the method: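 Recombinant functional human M2–M5 assays, each run in agonist and PAM modes at concentrations up to 10 μM.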

Rattus norvegicus [5] = test: Unbound Cmax in rat plasma at 5 mg/kg, po administered as single dose; assay type: ADME, organism-based; details: in vivo
Summary of the method: (§3)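 Rats (3/sex/dose) dosed orally once, 1 or 5 mg/kg as a 0.5% methylcellulose suspension.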

[6] = target: T2, Muscarinic acetylcholine receptor M1 (Homo sapiens, UniProt P11229); test: Activity at human muscarinic acetylcholine receptor M1 expressed in CHO cells assessed as increase in acetylcholine-induced calcium mobilization incubated for 10 mins by Fluo-8-AM dye based FLIPR assay; assay type: ADME, cell-based
T2 sequence (P11229 whole entry): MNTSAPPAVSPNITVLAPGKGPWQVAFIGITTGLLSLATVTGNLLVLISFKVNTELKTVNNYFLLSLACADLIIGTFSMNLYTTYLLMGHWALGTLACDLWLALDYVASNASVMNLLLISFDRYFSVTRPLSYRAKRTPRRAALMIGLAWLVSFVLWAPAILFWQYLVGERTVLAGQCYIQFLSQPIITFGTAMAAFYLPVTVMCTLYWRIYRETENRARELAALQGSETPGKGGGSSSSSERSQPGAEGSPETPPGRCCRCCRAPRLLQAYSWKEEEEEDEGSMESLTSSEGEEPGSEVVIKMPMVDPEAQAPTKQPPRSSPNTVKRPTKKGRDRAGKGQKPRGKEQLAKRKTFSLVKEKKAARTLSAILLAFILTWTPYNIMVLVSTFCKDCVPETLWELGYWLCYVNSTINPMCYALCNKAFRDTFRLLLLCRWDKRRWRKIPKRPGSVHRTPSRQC
Summary of the method: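 Calcium-mobilization potentiation assay read on a FLIPR plate reader in the presence of an EC20 concentration of ACh. EC50 is the geometric mean of at least three experiments.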

Rattus norvegicus [7] = test: Unbound Cmax in rat plasma at 1 mg/kg, po administered as single dose; assay type: ADME, organism-based; details: in vivo; summary of the method: as §3
[8] = target: T2, Muscarinic acetylcholine receptor M1; test: Ratio of positive allosteric modulation of human muscarinic acetylcholine receptor M1 expressed in CHO cells assessed as increase in acetylcholine-induced beta-arrestin recruitment by measuring functional co-operativity with acetylcholine to Kb for human muscarinic acetylcholine receptor M1 expressed in CHO cells assessed as increase in beta-arrestin recruitment; assay type: ADME, cell-based
[9] = Ratio of unbound Cmax in dog brain assessed as convulsions at 15 mg/kg, po administered as single dose to unbound brain concentration for agonist activity at muscarinic acetylcholine receptor M1 in C57BL/6 mouse assessed as required to show 2 fold increase in IP1 accumulation in striatum at 1 to 10 mg/kg, sc; assay type: organism-based
[10] = target: T2, Muscarinic acetylcholine receptor M1; test: Ratio of intrinsic activity at human muscarinic acetylcholine receptor M1 expressed in CHO cells by beta-arrestin recruitment assay to intrinsic activity at human muscarinic acetylcholine receptor M1 expressed in CHO cells assessed as increase in calcium mobilization; assay type: ADME, cell-based
[11] = target: T2, Muscarinic acetylcholine receptor M1; test: Agonist activity at human muscarinic acetylcholine receptor M1 expressed in CHO cells assessed as increase in calcium mobilization at 30 uM incubated for 10 mins by Fluo-8-AM dye based FLIPR assay relative to acetylcholine; assay type: cell-based
Canis familiaris [12] = test: Cholinergic toxicity in dog assessed as emesis at 5 mg/kg, po administered as single dose using shydroxypropyl cellulose/docusate sodium formulation after 0.5 to 1.3 hrs; assay type: organism-based, Canis lupus familiaris; details: in vivo
Summary of the method: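 Single-dose oral dose-escalation study, 1 dog/sex/dose. The 5 mg/kg dose was given as a nanosuspension in hydroxypropyl cellulose SL with 0.05% docusate sodium in purified water. Cholinergic clinical signs were recorded at approximate hours postdose, alongside unbound plasma Cmax.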

[13] = target: T2, Muscarinic acetylcholine receptor M1; test: Displacement of [3H]PT-1284 human muscarinic acetylcholine receptor M1 expressed in CHO cell membranes after 90 mins scintillation counting method
[14] = Unbound plasma concentration in dog at 0.5 mg/kg, po or 0.1 mg/kg, iv administered as single bolus dose; assay type: ADME, organism-based, Canis lupus familiaris
Summary of the method: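 Dog PK: IV bolus given as a solution, 0.1 mg/kg in 20% HPBCD; oral dose given as a suspension, 0.5 mg/kg in 0.5% methylcellulose. Fraction unbound in plasma determined.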

[15] = target: T2, Muscarinic acetylcholine receptor M1; test: Activity at human muscarinic acetylcholine receptor M1 expressed in CHO cells assessed as increase in acetylcholine-induced beta-arrestin recruitment; assay type: cell-based
Canis familiaris [16] = test: Cholinergic toxicity in dog assessed as emesis at 5 mg/kg, po administered as single dose using spray dried dispersion formulation after 1 to 4 hrs; assay type: organism-based, Canis lupus familiaris; details: in vivo; summary of the method: as §2
Brain = test: Unbound brain concentration in scopolamine-induced memory impairment Wistar rat model at 3.2 mg/kg, sc measured after 1.25 hrs by LC-MS/MS analysis; assay type: ADME, organism-based; details: in vivo

Cc1cc2c(cc1Cc1ccc(-c3cocn3)cc1)C(=O)N([C@H]1CCOC[C@@H]1O)C2
Cp(f) (Plasma): 66 nM
Activity (Cavia porcellus): Dose-dependent effect
EC50 [1]: 92 nM
Activity (Canis familiaris [2]): Toxic
Activity (Canis familiaris [3]): Toxic
efflux ratio (MDR1): 11
Activity [4]: Not Active
fCmax (Rattus norvegicus [5]): 313 nM
KA [6]: 1.3 µM
fCmax (Rattus norvegicus [7]): 73 nM
Ratio [8]: 100
selectivity ratio [9]: 15
Ratio [10]: 1.4
Activity [11]: 23%
Activity (Canis familiaris [12]): Toxic
Ki [13]: 16 nM
fraction unbound [14]: 0.059
KA [15]: 60 µM
Activity (Canis familiaris [16]): Toxic
Drug uptake(free) (Brain): 40 nM
